The values below come from ChEMBL document CHEMBL1817592, “Triazoles as γ-secretase modulators” (Bioorg Med Chem Lett, 2011).

Format in all cases: ADME, organism-based
The nature of series [1]: Plasma concentration in Sprague-Dawley rat at 60 mg/kg, po after 6 hrs. The arrangement: dose 60 mg/kg, route oral. In short, it runs like this:
(§1)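 Single 60 mg/kg oral dose in SD rats. Plasma and brain drug exposure and central Aβ42 were assessed 6 h post-dose.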

The nature of series [2]: Half life in Sprague-Dawley rat at 1 mg/kg, iv. The arrangement: dose 1 mg/kg, route intravenous. To be noted: in vivo. Summed up: (§2)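 SD rat pharmacokinetics: 1 mg/kg iv and 2 mg/kg po. Plasma clearance and Vd were determined. Half-life came from the iv arm.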
The subject of series [3] is Rattus norvegicus. The series is described as follows: Dose normalized AUC (0 to 24 hrs) in Sprague-Dawley rat at 2 mg/kg, po. To be noted: in vivo. Details: dose 2 mg/kg, route oral. In short, it runs like this:
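Sprague–Dawley rats dosed orally at 2 mg/kg, alongside a separate 1 mg/kg iv arm. Plasma exposure was followed over 0–24 h after the oral dose. AUC was normalized to dose and expressed as μM h kg/mg.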

Series [4] can be described thus: Drug level in Sprague-Dawley rat brain at 60 mg/kg, po after 6 hrs. The arrangement: dose 60 mg/kg, route oral. To be noted: read-out: Drug uptake. In short, it runs like this: as §1
Series [5] can be described thus: Oral bioavailability in Sprague-Dawley rat at 2 mg/kg. To be noted: in vivo. Summed up:
as §2

The nature of series [6]: Plasma clearance in Sprague-Dawley rat at 1 mg/kg, iv and 2 mg/kg, po. Summed up: as §2
Series [7] is described as follows: Volume of distribution at steady state in Sprague-Dawley rat at 1 mg/kg, iv and 2 mg/kg, po. To be noted: in vivo, read-out: Vdss. Summed up:
as §2

The nature of series [8]: Plasma concentration in Sprague-Dawley rat at 100 mg/kg, po after 6 hrs. The arrangement: dose 100 mg/kg, route oral. Summed up: (§3)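 SD rats given a single 100 mg/kg oral dose, n=5. Plasma and whole brain were taken 6 h later. Drug concentrations were measured in both, the brain-to-plasma ratio was derived from them, and whole-brain Aβ42 was reported as percent change.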

A short description of series [9]: Drug level in Sprague-Dawley rat brain at 100 mg/kg, po after 6 hrs. To be noted: read-out: Drug uptake. Details: dose 100 mg/kg, route oral. Summed up:
as §3

The nature of series [10]: Ratio of drug level in brain to plasma in Sprague-Dawley rat at 100 mg/kg, po after 6 hrs. Details: dose 100 mg/kg, route oral. To be noted: read-out: BPR. In short, it runs like this:
as §3

Usually half-life stands for how long it takes for the measured level to halve. The low end stands for rapid decline, the high end for slow decline. Usually bioavailability stands for the share of a dose that reaches the circulation, judged against a reference dose that is usually intravenous. The low end stands for little systemic uptake, the high end for much systemic uptake. Take `COc1cc(-c2cn(Cc3ccc(-c4nc5ccccc5o4)cc3)nn2)ccc1-n1cnc(C)c1`: the concentration at 6 h in [1] was determined as 40 µM; in series [4] it was 9.4 µM. The compound further had a half-life in series [2] of 5.4 h. The compound also had an AUC/dose in series [3] of 2.6 µM·kg·h/mg. In series [5], this compound gave a bioavailability of 49%. Besides, in series [6], the clearance was found to be 13.7 mL/min/kg. In series [7], the Vd was found to be 2.8 L/kg.
In turn, `COc1cc(-c2cn(Cc3ccc(C(C)(C)C)cc3)nn2)ccc1-n1cnc(C)c1` gave a half-life in [2] of 7.7 h. The concentration at 6 h in series [8] was found to be 47 µM; in [9] it was 56 µM. The AUC/dose in series [3] stood at 1.4 µM·kg·h/mg. The Kp at 6 h in series [10] is 1.2. Also, the bioavailability in [5] was found to be 41%. Further, the clearance in series [6] turned out to be 24 mL/min/kg. The Vd in series [7] was determined as 7.1 L/kg.
